Source: ChEMBL document CHEMBL3860041, “Synthesis, biological evaluation and molecular modeling study of some new methoxylated 2-benzylthio-quinazoline-4(3H)-ones as nonclassical antifolates” (Bioorg Med Chem Lett, 2016)

Key:
[1] = Growth inhibition of human IGROV1 cells at 10 uM after 48 hrs by SRB assay relative to control; format: functional; details: IGROV-1, 48 h, read-out: GI
Procedure, shortened: (§1)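 NCI 60-cell-line panel, nine tumor subpanels; compounds tested at a single dose of 10 μM in the primary screen.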

[2] = Growth inhibition of human SK-MEL-28 cells at 10 uM after 48 hrs by SRB assay relative to control; format: functional; details: SK-MEL-28, 48 h, read-out: GI
Procedure, shortened: (§2)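 Primary screen across the full NCI 60 human tumour cell line panel, which covers nine tumour subpanels. A single dose of 10 μM was applied to each line, and growth was recorded for each cell line.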

[3] = Growth inhibition of human UACC257 cells at 10 uM after 48 hrs by SRB assay relative to control; format: functional; details: UACC-257, 48 h, read-out: GI; procedure, shortened: as §2
[4] = Growth inhibition of human UO31 cells at 10 uM after 48 hrs by SRB assay relative to control; format: functional; details: UO-31, 48 h, read-out: GI; procedure, shortened: as §2
[5] = Growth inhibition of human K562 cells at 10 uM after 48 hrs by SRB assay relative to control; format: functional; details: K562, 48 h, read-out: GI; procedure, shortened: as §1
[6] = Growth inhibition of human HT-29 cells at 10 uM after 48 hrs by SRB assay relative to control; format: functional; details: HT-29, 48 h, read-out: GI; procedure, shortened: as §1
[7] = Growth inhibition of human SF268 cells at 10 uM after 48 hrs by SRB assay relative to control; format: functional; details: SF-268, 48 h, read-out: GI; procedure, shortened: as §1
[8] = Growth inhibition of human A498 cells at 10 uM after 48 hrs by SRB assay relative to control; format: functional; details: A498, 48 h, read-out: GI; procedure, shortened: as §1
[9] = Growth inhibition of human SF539 cells at 10 uM after 48 hrs by SRB assay relative to control; format: functional; details: SF-539, 48 h, read-out: GI; procedure, shortened: as §1
[10] = Growth inhibition of human SW620 cells at 10 uM after 48 hrs by SRB assay relative to control; format: functional; details: SW-620, 48 h, read-out: GI; procedure, shortened: as §2
[11] = Growth inhibition of human UACC62 cells at 10 uM after 48 hrs by SRB assay relative to control; format: functional; details: UACC-62, 48 h, read-out: GI; procedure, shortened: as §2
[12] = Growth inhibition of human OVCAR3 cells at 10 uM after 48 hrs by SRB assay relative to control; format: functional; details: OVCAR-3, 48 h, read-out: GI; procedure, shortened: as §1
[13] = Growth inhibition of human BT549 cells at 10 uM after 48 hrs by SRB assay relative to control; format: functional; details: BT-549, 48 h, read-out: GI; procedure, shortened: as §1
[14] = Growth inhibition of human LOXIMVI cells at 10 uM after 48 hrs by SRB assay relative to control; format: functional; details: LOX IMVI, read-out: GI; procedure, shortened: as §1
[15] = target: T1, Dihydrofolate reductase (Bos taurus, UniProt P00376); test: Inhibition of bovine liver DHFR preincubated for 2 mins followed by addition of FH2 as substrate and NADPH
T1 sequence (P00376 whole entry): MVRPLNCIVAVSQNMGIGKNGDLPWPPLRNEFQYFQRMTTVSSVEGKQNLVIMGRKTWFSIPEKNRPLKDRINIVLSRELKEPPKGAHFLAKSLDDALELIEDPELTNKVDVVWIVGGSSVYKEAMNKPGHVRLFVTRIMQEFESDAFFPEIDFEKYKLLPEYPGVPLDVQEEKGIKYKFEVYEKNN

[16] = Growth inhibition of human SK-MEL-5 cells at 10 uM after 48 hrs by SRB assay relative to control; format: functional; details: SK-MEL-5, 48 h, read-out: GI; procedure, shortened: as §2
[17] = Growth inhibition of human RPMI8226 cells at 10 uM after 48 hrs by SRB assay relative to control; format: functional; details: RPMI-8226, 48 h, read-out: GI; procedure, shortened: as §1
[18] = Growth inhibition of human Caki1 cells at 10 uM after 48 hrs by SRB assay relative to control; format: functional; details: CAKI-1, 48 h, read-out: GI; procedure, shortened: as §1
[19] = Growth inhibition of human MOLT4 cells at 10 uM after 48 hrs by SRB assay relative to control; format: functional; details: MOLT-4, 48 h, read-out: GI; procedure, shortened: as §1
[20] = Growth inhibition of human ACHN cells at 10 uM after 48 hrs by SRB assay relative to control; format: functional; details: read-out: GI; procedure, shortened: as §1
[21] = Growth inhibition of human HOP92 cells at 10 uM after 48 hrs by SRB assay relative to control; format: functional; details: HOP-92, 48 h, read-out: GI; procedure, shortened: as §1
[22] = Growth inhibition of human HCT116 cells at 10 uM after 48 hrs by SRB assay relative to control; format: functional; details: HCT-116, 48 h, read-out: GI; procedure, shortened: as §1
[23] = Growth inhibition of human SNB75 cells at 10 uM after 48 hrs by SRB assay relative to control; format: functional; details: SNB-75, 48 h, read-out: GI; procedure, shortened: as §2
[24] = Growth inhibition of human SR cells at 10 uM after 48 hrs by SRB assay relative to control; format: functional; details: read-out: GI; procedure, shortened: as §2
[25] = Growth inhibition of human OVCAR4 cells at 10 uM after 48 hrs by SRB assay relative to control; format: functional; details: OVCAR-4, 48 h, read-out: GI; procedure, shortened: as §1
[26] = Growth inhibition of human MCF7 cells at 10 uM after 48 hrs by SRB assay relative to control; format: functional; details: MCF7, 48 h, read-out: GI; procedure, shortened: as §1
[27] = Growth inhibition of human NCI-H23 cells at 10 uM after 48 hrs by SRB assay relative to control; format: functional; details: NCI-H23, 48 h, read-out: GI; procedure, shortened: as §1
[28] = Growth inhibition of human prostate cancer cells after 48 hrs by SRB assay; format: functional; details: Cancer cell lines
Procedure, shortened: (§3)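 Follow-up NCI panel testing over a 5-log dose range for each cell line. GI50, TGI and LC50 were monitored, with 5-fluorouracil run as the positive control. Values are grouped by tumour subpanel.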

[29] = Growth inhibition of human breast cancer cells after 48 hrs by SRB assay; format: functional; details: Cancer cell lines; procedure, shortened: as §3
[30] = tested on: Cancer cell lines; test: Potency index, ratio of 5-fluorouracil GI50 to compound GI50 for human breast cancer cells; format: functional
Procedure, shortened: (§4)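 GI50 for each cell line came from NCI panel testing over a 5-log dose range, with 5-fluorouracil tested alongside as the reference drug. The index relates the 5-fluorouracil GI50 to the compound GI50 within each tumour subpanel.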

[31] = tested on: Cancer cell lines; test: Potency index, ratio of 5-fluorouracil GI50 to compound GI50 for human renal cancer cells; format: functional; procedure, shortened: as §4
[32] = tested on: Cancer cell lines; test: Potency index, ratio of 5-fluorouracil GI50 to compound GI50 for human CNS cancer cells; format: functional; procedure, shortened: as §4
[33] = Growth inhibition of human leukemia cells after 48 hrs by SRB assay; format: functional; details: Leukemia cell; for CC50: read-out: LC50 (the source's name); procedure, shortened: as §3
[34] = Growth inhibition of human CNS cancer cells after 48 hrs by SRB assay; format: functional; details: Cancer cell lines
Procedure, shortened: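 Five-log dose range against NCI tumor cell lines, monitoring GI50, TGI and LC50 for each cell line; MG-MID values derived across the panel; 5-fluorouracil positive control.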

[35] = tested on: Cancer cell lines; test: Potency index, ratio of 5-fluorouracil GI50 to compound GI50 for human prostate cancer cells; format: functional; procedure, shortened: as §4

## COc1ccc(CSc2nc3cc(OC)c(OC)cc3c(=O)n2-c2ccc(OC)cc2OC)cc1
[1]
  inhibition of growth at 10 µM: 14%
[2]
  inhibition of growth at 10 µM: < 10%
[3]
  inhibition of growth at 10 µM: < 10%
[4]
  inhibition of growth at 10 µM: 44.6%
[5]
  inhibition of growth at 10 µM: 12.9%
[6]
  inhibition of growth at 10 µM: 12%
[7]
  inhibition of growth at 10 µM: 13.7%
[8]
  inhibition of growth at 10 µM: 41.4%
[9]
  inhibition of growth at 10 µM: < 10%
[10]
  inhibition of growth at 10 µM: < 10%
[11]
  inhibition of growth at 10 µM: 19.8%
[12]
  inhibition of growth at 10 µM: < 10%
[13]
  inhibition of growth at 10 µM: < 10%
[14]
  inhibition of growth at 10 µM: 16.6%
[15]
  IC50: 0.3 µM
[16]
  inhibition of growth at 10 µM: 19.5%
[17]
  inhibition of growth at 10 µM: 36.3%
[18]
  inhibition of growth at 10 µM: 31.3%
[19]
  inhibition of growth at 10 µM: 20.6%
[20]
  inhibition of growth at 10 µM: < 10%
[21]
  inhibition of growth at 10 µM: 24.5%
[22]
  inhibition of growth at 10 µM: 37.2%
[23]
  inhibition of growth at 10 µM: < 10%
[24]
  inhibition of growth at 10 µM: 40.6%
[25]
  inhibition of growth at 10 µM: 16.8%
[26]
  inhibition of growth at 10 µM: 16.9%
[27]
  inhibition of growth at 10 µM: 21.7%

## COc1ccccc1-n1c(SCc2cc(OC)c(OC)c(OC)c2)nc2ccc(Cl)cc2c1=O
[28]
  GI50: 5.9 µM
  LC50 (concentration killing 50% of cells): > 100 µM
  TGI: > 100 µM
[29]
  GI50: 3.5 µM
  LC50: > 100 µM
  TGI: 84.8 µM
[1]
  inhibition of growth at 10 µM: 52.3%
[2]
  inhibition of growth at 10 µM: 50.7%
[3]
  inhibition of growth at 10 µM: < 10%
[4]
  inhibition of growth at 10 µM: 57.4%
[5]
  inhibition of growth at 10 µM: 87.3%
[6]
  inhibition of growth at 10 µM: 92.3%
[7]
  inhibition of growth at 10 µM: 58.4%
[30]
  RatioGI50: 2 - 10
[8]
  inhibition of growth at 10 µM: 95%
[9]
  inhibition of growth at 10 µM: 35.5%
[10]
  inhibition of growth at 10 µM: 83.2%
[11]
  inhibition of growth at 10 µM: 65.7%
[12]
  inhibition of growth at 10 µM: 99.5%
[13]
  inhibition of growth at 10 µM: 60.5%
[31]
  RatioGI50: 2 - 10
[14]
  inhibition of growth at 10 µM: 66.8%
[32]
  RatioGI50: 2 - 10
[15]
  IC50: 0.1 µM
[16]
  inhibition of growth at 10 µM: 72.3%
[17]
  inhibition of growth at 10 µM: 82.6%
[18]
  inhibition of growth at 10 µM: 57.4%
[33]
  GI50: 2.4 µM
  TGI: 86.5 µM
  CC50: > 100 µM
[19]
  inhibition of growth at 10 µM: 84.7%
[20]
  inhibition of growth at 10 µM: 55.8%
[21]
  inhibition of growth at 10 µM: 57.1%
[22]
  inhibition of growth at 10 µM: 78.9%
[34]
  GI50: 7.9 µM
  LC50 (lethal concentration, 50% net cell kill): > 100 µM
  TGI: 63.1 µM
[24]
  inhibition of growth at 10 µM: 84%
[25]
  inhibition of growth at 10 µM: 37%
[26]
  inhibition of growth at 10 µM: 84.4%
[35]
  RatioGI50: 2 - 10
[27]
  inhibition of growth at 10 µM: 63.9%

## COc1ccc(-n2c(SCc3cc(OC)c(OC)c(OC)c3)nc3ccc(C)cc3c2=O)c(OC)c1
[28]
  GI50: 3.7 µM
  LC50 (concentration killing 50% of cells): > 100 µM
  TGI: > 100 µM
[29]
  GI50: 4.1 µM
  LC50: > 100 µM
  TGI: 84.9 µM
[1]
  inhibition of growth at 10 µM: 64.3%
[2]
  inhibition of growth at 10 µM: 59.2%
[3]
  inhibition of growth at 10 µM: < 10%
[4]
  inhibition of growth at 10 µM: 81.8%
[5]
  inhibition of growth at 10 µM: 85.6%
[6]
  inhibition of growth at 10 µM: 88.8%
[7]
  inhibition of growth at 10 µM: 55.9%
[30]
  RatioGI50: 2 - 10
[9]
  inhibition of growth at 10 µM: 80%
[10]
  inhibition of growth at 10 µM: 27.9%
[11]
  inhibition of growth at 10 µM: 75.6%
[13]
  inhibition of growth at 10 µM: 67.9%
[31]
  RatioGI50: 2 - 10
[14]
  inhibition of growth at 10 µM: 68.4%
[32]
  RatioGI50: 2 - 10
[15]
  IC50: 3 µM
[16]
  inhibition of growth at 10 µM: 82.4%
[18]
  inhibition of growth at 10 µM: 86.7%
[33]
  GI50: 2.5 µM
  TGI: 56.2 µM
  CC50: > 100 µM
[19]
  inhibition of growth at 10 µM: 88.7%
[20]
  inhibition of growth at 10 µM: 55.1%
[21]
  inhibition of growth at 10 µM: 77.3%
[22]
  inhibition of growth at 10 µM: 81.9%
[23]
  inhibition of growth at 10 µM: 70.4%
[34]
  GI50: 9.6 µM
  LC50 (lethal concentration, 50% net cell kill): > 100 µM
  TGI: 84.6 µM
[24]
  inhibition of growth at 10 µM: 92.3%
[25]
  inhibition of growth at 10 µM: 42.6%
[26]
  inhibition of growth at 10 µM: 84.6%
[35]
  RatioGI50: 2 - 10
[27]
  inhibition of growth at 10 µM: 82.2%
